Consider 16 compounds from ChEMBL document CHEMBL2021817, “Synthesis and anti-norovirus activity of pyranobenzopyrone compounds” (Bioorg Med Chem Lett, 2012).

One data set relates to Norovirus. Briefly: Antiviral activity against Norovirus infected in human HG23 cells assessed as inhibition of viral replication after 24 hrs by RT-PCR analysis. The note with it: HG23, 24 h, read-out: ED50 (the source's name). It counts as functional. An outline of the steps: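 Norwalk virus replicon-bearing HG23 cells were used one day after seeding, at 80-90% confluence. They were exposed to a range of compound concentrations from 0 (DMSO mock) to 10 µM. NV genome levels were quantified by real-time qRT-PCR. ED50 was taken as the concentration that lowered NV genome levels by 50%.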

A short description of data set [1]: Cytotoxicity against human HG23 cells after 48 hrs. In kind it is cell-based. The following applies: read-out: TD50. An outline of the steps:
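HG23 cells (Norwalk virus replicon-harboring) were exposed to a concentration series from 0 (mock, DMSO) to 200 µM. Viability was read with a commercial cell cytotoxicity assay kit after 48 h of treatment, and the median toxic dose (TD50) was calculated from it.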

A short description of data set [2]: Therapeutic index, ratio of TD50 for human HG23 cells to ED50 for Norovirus. In kind it is cell-based. The following applies: read-out: Ratio TD50/ED50. In short, it runs like this:
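TI was taken as TD50 over ED50, both measured in HG23 replicon cells. For ED50, one-day-old cells at 80-90% confluence were treated with 0 (mock, DMSO) to 10 µM, and replicon genome levels were quantified by real-time qRT-PCR at 48 h. For TD50, cells were treated with 0 to 200 µM and read with a cytotoxicity kit at 48 h.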

Structures are written as SMILES.

Consider `Cc1cc2c(c(=O)o1)C=C1CC[C@H](C(C)CNC(=O)c3ccnc4ccccc34)C[C@@H]1O2` (stereo not given in full), for which, in the data set on Norovirus, the EC50 worked out at 5.5 µM. Further, in data set [1], the CC50 at 48 h came to 104 µM. Further, the selectivity ratio in data set [2] turned out to be 18.8.

On to `Cc1cc2c(c(=O)o1)C=C1CC[C@H](C(C)CNCc3ccc4ncccc4c3)C[C@@H]1O2` (stereo not given in full), for which the EC50 in the data set on Norovirus worked out at 8.1 µM.

Consider `Cc1cc(CNCC(C)[C@H]2CCC3=Cc4c(cc(C)oc4=O)O[C@H]3C2)c2ccccc2n1` (mixture of isomers), for which the EC50 with Norovirus amounted to 8.2 µM.

Consider `CC(=O)OCc1cc(CNCC(C)[C@H]2CCC3=Cc4c(cc(C)oc4=O)O[C@H]3C2)c2ccccc2n1` (mixture of isomers), for which the EC50 with Norovirus turned out to be 9.7 µM.

`Cc1cc2c(c(=O)o1)C=C1CC[C@H](C(C)CNCc3cc(CO)nc4ccccc34)C[C@@H]1O2` (mixture of isomers): in the data set on Norovirus, the EC50 amounted to 9.5 µM.

On to `Cc1cc2c(c(=O)o1)C=C1CC[C@H](C(C)CNCc3cc(C4OCOCO4)nc4ccccc34)C[C@@H]1O2` (mixture of isomers), for which, in the data set with Norovirus, the EC50 was 8.4 µM.

On to `Cc1cc2c(c(=O)o1)C=C1CC[C@H](C(C)CNCc3cc(C)c4ccccc4n3)C[C@@H]1O2` (mixture of isomers), for which, in the data set with Norovirus, the EC50 was 5.3 µM. For the same compound, the CC50 at 48 h in data set [1] is over 200 µM. Also, the selectivity ratio in data set [2] is over 40.

As to `Cc1ccc2nccc(CNCC(C)[C@H]3CCC4=Cc5c(cc(C)oc5=O)O[C@H]4C3)c2c1` (mixture of isomers), in the data set with Norovirus, the EC50 came out at 3.4 µM. In data set [1], the CC50 at 48 h turned out to be 61.2 µM. In addition, the selectivity ratio in data set [2] was determined as 18.

Turning to `Cc1ccc2nc(CNCC(C)[C@H]3CCC4=Cc5c(cc(C)oc5=O)O[C@H]4C3)ccc2c1` (mixture of isomers), the EC50 in the data set on Norovirus came out at 8.1 µM. Besides, in data set [1], the CC50 at 48 h is 83.7 µM. Further, the selectivity ratio in data set [2] amounted to 10.3.

Consider `Cc1cc2c(c(=O)o1)C=C1CC[C@H](C(C)CNCc3ccnc4c3ccc3ccccc34)C[C@@H]1O2` (mixture of isomers), for which the EC50 in the data set with Norovirus worked out at 5.3 µM. Also, in data set [1], the CC50 at 48 h is over 200 µM. In data set [2], the selectivity ratio is over 40.

Turning to `Cc1cc2c(c(=O)o1)C=C1CC[C@H](C(C)CN)C[C@@H]1O2` (mixture of isomers), the EC50 with Norovirus is over 10 µM. In addition, the CC50 at 48 h in data set [1] was over 200 µM.

`Cc1cc2c(c(=O)o1)C=C1CC[C@H](C(C)CNCc3cccnc3)C[C@@H]1O2` (mixture of isomers): the EC50 in the data set with Norovirus amounted to 4.1 µM. The CC50 at 48 h in data set [1] is over 200 µM. Besides, in data set [2], the selectivity ratio is over 50.

Turning to `Cc1cc2c(c(=O)o1)C=C1CC[C@H](C(C)CNCc3ccncc3)C[C@@H]1O2` (mixture of isomers), in the data set on Norovirus, the EC50 was 9.6 µM.

`Cc1cc2c(c(=O)o1)C=C1CC[C@H](C(C)CNCc3ccc4ccccc4n3)C[C@@H]1O2` (mixture of isomers): the EC50 in the data set with Norovirus was 3.4 µM. Moreover, the CC50 at 48 h in data set [1] is over 200 µM. In addition, in data set [2], the selectivity ratio is over 58.8.

For the compound `Cc1cc2c(c(=O)o1)C=C1CC[C@H](C(C)CNCc3ccnc4ccccc34)C[C@@H]1O2` (mixture of isomers), in the data set on Norovirus, the EC50 was determined as 2.4 µM. Further, the CC50 at 48 h in data set [1] came out at 96.4 µM. Besides, the selectivity ratio in data set [2] is 40.2.

On to `Cc1cc2c(c(=O)o1)C=C1CC[C@H](C(C)CNCc3cccc4cccnc34)C[C@@H]1O2` (mixture of isomers), for which the EC50 in the data set on Norovirus is over 10 µM. The CC50 at 48 h in data set [1] was over 160 µM. Besides, in data set [2], the selectivity ratio was over 16.
